Experimental data pooled from the literature.
Each line is one published result; the experiments were not run side by side.
Target: Serine/threonine-protein kinase PLK3 (PLK3, Homo sapiens, UniProt Q9H4B4)

| SMILES | observed | action | method | tested at | measurement | value |
| --- | --- | --- | --- | --- | --- | --- |
| C#Cc1cc(-c2cc(Nc3nc(N[C@@H](C)c4ccc(F)cn4)ncc3Cl)n[nH]2)ccc1C=O | enzyme activity | inhibitor | – | 0.2 µM | inhibition | 12.9% |
| COc1ccc2oc(-c3ccc4nc(N)oc4c3)c/c(=N\c3ccccc3NC(=O)CCN)c2c1 | binding | – | – | 1 µM | remaining binding | 101% |
| CCCCC(=O)Nc1ccc(-c2ccc3ncn(CCC)c(=O)c3c2)cn1 | binding | – | competition with immobilised ligand | 0.5 µM | remaining binding | 98% |
| C=CC(=O)N1CCC([C@@H]2CCNc3c(C(N)=O)c(-c4ccc(Oc5ccccc5)cc4)nn32)CC1 | enzyme activity | inhibitor | – | 1 µM | inhibition | 2% |
| N#Cc1ccc(NC(=O)Nc2ccccc2)cc1 | cell-free assay | – | competition with immobilised ligand | 25 µM | remaining binding | 88% |
| CC#CC(=O)N1CCC[C@H]1c1nc(-c2ccc(C(=O)Nc3ccccn3)cc2)c2c(N)nccn12 | enzyme activity | inhibitor | – | 1 µM | inhibition | 0% |
| COc1ccc2[nH]c3c4[nH]c5ccc(OC)cc5c4c4c(c3c2c1)C(=O)NC4=O | binding | – | – | 1 µM | remaining binding | 88% |
| C1=C/COCc2cc(ccc2OCCN2CCCC2)Nc2nccc(n2)-c2cccc(c2)COC/1 | binding | – | – | 0.1 µM | remaining binding | 99% |
| C[C@H]1CC[C@H](n2c3cnccc3c3cnc(Nc4ccc5c(n4)CCN(C(=O)CO)C5)nc32)CC1 | cell-free assay | – | – | 1 µM | remaining signal | 100% |
| C#Cc1cnc(Nc2ccnc(CO)c2)nc1Nc1ccccc1S(C)(=O)=NC#N (stereo not shown) | cell-free assay | – | – | 1 µM | remaining signal | 34% |
